# From ChEMBL document CHEMBL5370536, “Design, synthesis, and biological activity of dual monoamine oxidase A and heat shock protein 90 inhibitors, N-Methylpropargylamine-conjugated 4-isopropylresorcinol for glioblastoma” (Eur J Med Chem, 2023)
# Active and inactive are the calls of the source. The rule behind the calls is not given here.
# Experiments:
# RPMI-8226 = test: Growth inhibition of human RPMI-8226 cells incubated for 48 hrs by SRB assay; assay type: functional
# Outline: (§1)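 NCI-60 panel screen: cells seeded at 5000 to 40000 per well according to doubling time, 24 h before drug addition at various concentrations. A time-zero plate was TCA-fixed at drug addition. After 48 h drug exposure, growth was read by sulforhodamine B staining. Percent growth = [(Ti − Tz)/(C − Tz)] × 100, and GI50 is the concentration at which this equals 50.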
# U-251 [1] = test: Growth inhibition of human U-251 cells incubated for 48 hrs by SRB assay; assay type: functional; outline: as §1
# SF-539 = test: Growth inhibition of human SF-539 cells incubated for 48 hrs by SRB assay; assay type: functional; outline: as §1
# SNB-19 = test: Growth inhibition of human SNB-19 cells incubated for 48 hrs by SRB assay; assay type: functional; outline: as §1
# [2] = Antiproliferative activity against human U373 MG cells assessed as inhibition of cell growth measured after 72 hrs by CCK8 method; assay type: functional, cell-based, U-373MG ATCC
# Outline: (§2)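 Cell lines from ATCC or from patient surgical specimens (P1S, P3, P3R), kept in DMEM with 10% FBS and 1% penicillin/streptomycin at 37°C, 5% CO₂. P3R medium also held 50 μM TMZ. Cells were seeded at 2×10³/well 24 h before compound, then exposed 72 h.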
# [3] = Antiproliferative activity against mouse GL26 cells assessed as inhibition of cell growth measured after 48 hrs by MTT assay; assay type: functional, cell-based; details: GL26, 48 h
# Outline: (§3)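 Cells plated at 5×10³ per well 24 h before compound and grown in DMEM with 10% FBS at 37°C, 5% CO₂. After 48 h exposure, the medium was replaced with 0.5 mg/mL MTT for 3 h. Formazan was dissolved in DMSO and read at 570 nm.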
# HCT-116 [4] = test: Downregulation of PD-L1 expression in human HCT-116 cells; assay type: functional, cell-based
# Outline: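 HCT116 cells at 3 × 10⁵ per well were treated at various concentrations with or without 20 ng/mL IFN-γ for 48 h. Cells were stained with mouse anti-PD-L1 for 1 h in PBS/0.05% BSA, then FITC goat anti-mouse for 1 h. Surface FITC mean fluorescence intensity was measured by flow cytometry.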
# GL26 [5] = test: Downregulation of IFN-gamma induced PD-L1 expression in mouse GL26 cells incubated for 24 hrs by flow cytometry analysis; assay type: functional, cell-based
# Outline: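 GL26 cells at 3.6 × 10⁵ per well were treated at various concentrations with or without 10 ng/mL IFN-γ for 24 h. Cells were stained with goat anti-PD-L1 for 1 h in PBS/0.05% BSA, then FITC donkey anti-goat for 1 h, and read by flow cytometry. MFI was normalised to the secondary-antibody-only isotype control and expressed as an MFI ratio.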
# K562 = test: Growth inhibition of human K562 cells incubated for 48 hrs by SRB assay; assay type: functional; outline: as §1
# [6] = target: T1, Amine oxidase [flavin-containing] A (Mus musculus, UniProt Q64133); test: Inhibition of MAO A in mouse GL26 cells preincubated for 20 mins followed by 14C-labeled 5-hydroxytryptamine addition and measured after 20 mins by scintillation counter analysis; assay type: cell-based
# T1 sequence (Q64133 whole entry): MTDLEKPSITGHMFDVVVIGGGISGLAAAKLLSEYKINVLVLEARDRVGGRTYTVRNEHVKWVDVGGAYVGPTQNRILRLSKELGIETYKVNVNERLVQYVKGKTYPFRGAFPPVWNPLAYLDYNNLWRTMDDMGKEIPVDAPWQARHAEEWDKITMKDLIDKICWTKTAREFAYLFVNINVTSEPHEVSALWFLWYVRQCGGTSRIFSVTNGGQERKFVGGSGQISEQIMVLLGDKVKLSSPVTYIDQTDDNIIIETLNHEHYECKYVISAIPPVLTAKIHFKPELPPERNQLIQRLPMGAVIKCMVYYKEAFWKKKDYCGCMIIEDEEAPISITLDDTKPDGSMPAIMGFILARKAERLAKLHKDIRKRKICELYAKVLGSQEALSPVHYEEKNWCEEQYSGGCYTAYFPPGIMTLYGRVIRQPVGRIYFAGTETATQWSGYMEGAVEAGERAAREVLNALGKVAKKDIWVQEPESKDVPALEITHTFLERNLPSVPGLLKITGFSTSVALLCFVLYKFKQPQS
# HCT-116 [7] = test: Growth inhibition of human HCT-116 cells incubated for 48 hrs by SRB assay; assay type: functional; outline: as §1
# SNB-75 = test: Growth inhibition of human SNB-75 cells incubated for 48 hrs by SRB assay; assay type: functional; outline: as §1
# GL26 [8] = test: Upregulation of HSP70 expression in mouse GL26 cells incubated for 24 hrs by Western blot analysis; assay type: functional, cell-based; details: dose 0.1-3 µM
# [9] = Antiproliferative activity against human patient-derived TMZ-resistant GBM cells with MGMT negative P3R cell assessed as inhibition of cell growth measured after 72 hrs by CCK8 method; assay type: functional, cell-based; outline: as §2
# A 172 = test: Antiproliferative activity against human A-172 cells assessed as inhibition of cell growth measured after 72 hrs by CCK8 method; assay type: functional, cell-based; details: A 172, 72 h; outline: as §2
# U-251 [10] = test: Downregulation of Akt phosphorylation expression at Ser 473 residues in human Temozolomide-resistant U-251 cells incubated for 24 hrs by Western blot analysis; assay type: functional, cell-based; details: dose 0.1-3 µM
# A549 = test: Growth inhibition of human A549 cells incubated for 48 hrs by SRB assay; assay type: functional; outline: as §1
# GL26 [11] = test: Downregulation of Akt phosphorylation expression at Ser 473 residues in mouse GL26 cells incubated for 24 hrs by Western blot analysis; assay type: functional, cell-based; details: dose 0.1-3 µM
# SF-268 = test: Growth inhibition of human SF-268 cells incubated for 48 hrs by SRB assay; assay type: functional; outline: as §1
# LN-229 = test: Antiproliferative activity against human LN-229 cells assessed as inhibition of cell growth measured after 72 hrs by CCK8 method; assay type: functional, cell-based; details: LN-229, 72 h; outline: as §2
# U-251 [12] = test: Upregulation of HSP70 expression in human Temozolomide-resistant U-251 cells incubated for 24 hrs by Western blot analysis; assay type: functional, cell-based; details: dose 0.1-3 µM
# GL26 [13] = test: Downregulation of HER2 expression in mouse GL26 cells incubated for 24 hrs by Western blot analysis; assay type: functional, cell-based; details: dose 0.1-3 µM
# U-251 [14] = test: Antiproliferative activity against human Temozolomide-resistant U-251 cells assessed as inhibition of cell growth measured after 48 hrs by MTT assay; assay type: functional, cell-based; details: U-251, 48 h; outline: as §3
# SW-620 = test: Growth inhibition of human SW-620 cells incubated for 48 hrs by SRB assay; assay type: functional; outline: as §1
# SF-295 = test: Growth inhibition of human SF-295 cells incubated for 48 hrs by SRB assay; assay type: functional; outline: as §1
# [15] = Antitumor activity against mouse GL26 cells xenografted in C57BL/6J mouse model assessed as tumor growth inhibition at 25 mg/kg, ip administered daily for 3 days followed by every 3 days for 14 days by caliper method relative to control; assay type: functional; details: GL26, 336 h, time 14 day, read-out: TGI
# Outline: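 Male C57BL/6J mice aged 8-9 weeks received 2 × 10⁵ GL26 cells subcutaneously in the lower back. From day 9 after implantation, once tumours were palpable, 25 mg/kg was given i.p. daily for 3 days and then every 3 days over 14 days. Caliper volume was length × width² ÷ 2. TGI% was taken relative to the mean tumour size of the vehicle group.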
# U-251 [16] = test: Downregulation of HER2 expression in human Temozolomide-resistant U-251 cells incubated for 24 hrs by Western blot analysis; assay type: functional, cell-based; details: dose 0.1-3 µM
# NCI-H522 = test: Growth inhibition of human NCI-H522 cells incubated for 48 hrs by SRB assay; assay type: functional; outline: as §1
# NCI-H460 = test: Growth inhibition of human NCI-H460 cells incubated for 48 hrs by SRB assay; assay type: functional; outline: as §1
# U-87 MG = test: Antiproliferative activity against human U-87 MG cells assessed as inhibition of cell growth measured after 72 hrs by CCK8 method; assay type: functional, cell-based, U-87MG ATCC; outline: as §2
# [17] = Antiproliferative activity against human patient-derived, TMZ-resistant and concurrent chemo-radiotherapy (CCRT)-resistant P1S cell assessed as inhibition of cell growth measured after 72 hrs by CCK8 method; assay type: functional, cell-based; outline: as §2
# T98G = test: Antiproliferative activity against human T98G cells assessed as inhibition of cell growth measured after 72 hrs by CCK8 method; assay type: functional, cell-based; outline: as §2
# [18] = Antiproliferative activity against human patient-derived P3 cell assessed as inhibition of cell growth measured after 72 hrs by CCK8 method; assay type: functional, cell-based; outline: as §2
# [19] = target: Heat shock protein HSP 90-alpha (Homo sapiens, UniProt P07900); test: Inhibition of human recombinant HSP90alpha preincubated for 30 mins followed by FITC-GM addition and mesured after 3 hrs by fluorescence polarization assay
structure (smiles),measurement,setting,value
C#CCN(C)CCCOc1ccc(N(CC)C(=O)c2cc(C(C)C)c(O)cc2O)cc1Cl,GI50,RPMI-8226,330 nM
same,GI50,U-251 [1],370 nM
same,GI50,SF-539,310 nM
same,GI50,SNB-19,440 nM
same,IC50,[2],890 nM
same,IC50,[3],490 nM
same,Activity,HCT-116 [4],Active
same,Activity,GL26 [5],Dose-Dependent Effect
same,GI50,K562,70 nM
same,IC50,[6],4580 nM
same,GI50,HCT-116 [7],80 nM
same,GI50,SNB-75,860 nM
same,Activity,GL26 [8],Dose-Dependent Effect
same,IC50,[9],1450 nM
same,IC50,A 172,890 nM
same,Activity,U-251 [10],Dose-Dependent Effect
same,GI50,A549,140 nM
same,Activity,GL26 [11],Dose-Dependent Effect
same,GI50,SF-268,1430 nM
same,IC50,LN-229,310 nM
same,Activity,U-251 [12],Dose-Dependent Effect
same,Activity,GL26 [13],Dose-Dependent Effect
same,IC50,U-251 [14],260 nM
same,GI50,SW-620,240 nM
same,GI50,SF-295,320 nM
same,inhibition in vivo at 25 mg/kg,[15],59.8%
same,Activity,U-251 [16],Dose-Dependent Effect
same,GI50,NCI-H522,70 nM
same,GI50,NCI-H460,50 nM
same,IC50,U-87 MG,360 nM
same,IC50,[17],680 nM
same,IC50,T98G,460 nM
same,IC50,[18],2930 nM
same,IC50,[19],16 nM
